Data: ChEMBL document CHEMBL1137353, “6-(4-chlorophenyl)-3-substituted-thieno[3,2-d]pyrimidin-4(3H)-one-based melanin-concentrating hormone receptor 1 antagonist” (J Med Chem, 2006)

What was measured:
[1] = biological target: Melanin-concentrating hormone receptor 1 (Homo sapiens, UniProt Q99705); experiment: Antagonist activity against human MCH1 receptor stably-expressed in CHO cells by Gal4/Elk1-Luc reporter assay; format: functional, cell-based
How it was run: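 Human MCHR1 antagonism read out in CHO cells carrying a Gal4/Elk1 luciferase reporter. IC50 values are averages of 2-3 experiments.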

[2] = Oral bioavailability in rat at 3 mg/kg, iv and 10 mg/kg, po; format: ADME, organism-based; conditions: in vivo
How it was run: (§1)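 Rat PK. Dosed in 20% DMSO/21% Solutol in 10 mM MSA (final concentration), n = 2. IV dose 3 mg/kg, PO dose 10 mg/kg. Plasma drug levels measured by LC-MS/MS. Half-life taken from the IV dosing.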

[3] = Half life in rat at 3 mg/kg, iv; format: ADME, organism-based; design: dose 3 mg/kg, route intravenous; conditions: in vivo; how it was run: as §1
[4] = Volume of distribution in rat at 3 mg/kg, iv and 10 mg/kg, po; format: ADME, organism-based; conditions: in vivo, read-out: Vss; how it was run: as §1
[5] = Total clearance in rat at 3 mg/kg, iv and 10 mg/kg, po; format: ADME, organism-based; conditions: in vivo; how it was run: as §1
[6] = Dissociation constant, pKa of the compound; format: physicochemical
Mus musculus [7] = experiment: Reduction in body weight of DIO AKR/J mouse relative to control at 1 mg/kg/day, po after 21 days; format: functional; design: scale not given: the % may be the effect or the level left
How it was run: (§2)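 Diet-induced obese AKR/J mice on a high-fat diet (58% kcal fat). Oral dosing once daily for 21 days. Weight change expressed as percentage of pretreatment body weight for each group. Vehicle group and rimonabant (CB1 inverse agonist) used as controls. Mean ± SEM.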

Mus musculus [8] = experiment: Reduction in body weight of DIO AKR/J mouse relative to control at 3 mg/kg/day, po after 21 days; format: functional; design: scale not given: the % may be the effect or the level left; how it was run: as §2
Mus musculus [9] = experiment: Reduction in body weight of DIO AKR/J mouse relative to control at 10 mg/kg/day, po after 21 days; format: functional; design: scale not given: the % may be the effect or the level left; how it was run: as §2

Chain of Melanin-concentrating hormone receptor 1 (Q99705 whole entry, the tested form may be a part): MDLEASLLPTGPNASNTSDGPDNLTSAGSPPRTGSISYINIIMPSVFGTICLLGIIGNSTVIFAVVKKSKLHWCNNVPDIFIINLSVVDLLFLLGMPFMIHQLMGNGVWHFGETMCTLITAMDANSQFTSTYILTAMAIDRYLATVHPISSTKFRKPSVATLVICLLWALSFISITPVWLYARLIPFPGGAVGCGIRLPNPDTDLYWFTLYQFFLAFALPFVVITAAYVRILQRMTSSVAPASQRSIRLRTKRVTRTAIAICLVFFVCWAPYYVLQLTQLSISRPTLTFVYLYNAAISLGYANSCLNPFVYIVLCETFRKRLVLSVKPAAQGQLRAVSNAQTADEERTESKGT

O=c1c2sc(-c3ccc(Cl)cc3)cc2ncn1-c1ccc2c(c1)CCC(CN1CCCCC1)C2 (stereo not given) gave an IC50 [1] of 3.1 nM.
For O=c1c2sc(-c3ccc(Cl)cc3)cc2ncn1-c1ccc2cc(CN3CCCCC3)ccc2c1, the IC50 [1] was 0.39 nM.
Compound O=C(NCCCN1CCCC1)c1ccc2cc(-n3cnc4cc(-c5ccc(Cl)cc5)sc4c3=O)ccc2c1 has an IC50 [1] of 1410 nM.
Work on CN(C)CC1CCc2cc(-n3cnc4cc(-c5ccc(Cl)cc5)sc4c3=O)ccc2C1 (stereo not given) yielded an IC50 [1] of 1.1 nM.
In the case of O=c1c2sc(-c3ccc(Cl)cc3)cc2ncn1-c1ccc2c(c1)CCC(CN1CCCC1)C2 (stereo not given), the IC50 [1] is reported as 1.3 nM.
Work on CN(C)Cc1cc2cc(-n3cnc4cc(-c5ccc(Cl)cc5)sc4c3=O)ccc2s1 yielded an IC50 [1] of 1.3 nM.
For O=C(NCCN1CCCC1)c1ccc2cc(-n3cnc4cc(-c5ccc(Cl)cc5)sc4c3=O)ccc2c1, the IC50 [1] was 5 nM.
O=C(c1ccc2cc(-n3cnc4cc(-c5ccc(Cl)cc5)sc4c3=O)ccc2c1)N1CCCC1 showed an IC50 [1] greater than 10000 nM.
Work on O=c1c2sc(-c3ccc(Cl)cc3)cc2ncn1-c1ccc2oc(CN3CCCC3)cc2c1 yielded a bioavailability [2] of 21%, a half-life [3] of 1.6 h and a Vd [4] of 8.5 L/kg. The clearance [5] was 115 mL/min/kg and the IC50 [1] was 1.1 nM.
Work on O=c1c2sc(-c3ccc(Cl)cc3)cc2ncn1-c1ccc2cc(CO)ccc2c1 yielded an IC50 [1] of 31.6 nM.
Work on O=c1c2sc(-c3ccc(Cl)cc3)cc2ncn1-c1ccc2sc(CN3CCC(c4ccccc4)CC3)cc2c1 yielded a pKa [6] of 7.91, a bioavailability [2] of 27.9% and a half-life [3] of 5.9 h. For the same compound, the Vd [4] was 0.6 L/kg, the clearance [5] was 2.9 mL/min/kg and the IC50 [1] was 5.7 nM.
In the case of O=c1c2sc(-c3ccc(Cl)cc3)cc2ncn1-c1ccc2ccccc2c1, the IC50 [1] is reported as greater than 10000 nM.
With COC[C@H]1CCCN1Cc1cc2cc(-n3cnc4cc(-c5ccc(Cl)cc5)sc4c3=O)ccc2n1C the IC50 [1] was 1.4 nM.
With Cn1c(CN2CCCC2)cc2cc(-n3cnc4cc(-c5ccc(Cl)cc5)sc4c3=O)ccc21 the IC50 [1] was 1.1 nM.
O=c1c2sc(-c3ccc(Cl)cc3)cc2ncn1-c1ccc2c(c1)CCC(CN1CCCCC1)=C2 showed an IC50 [1] of 0.75 nM.
With O=c1c2sc(-c3ccc(Cl)cc3)cc2ncn1-c1ccc2sc(CN3CC[C@@H](O)C3)cc2c1 the bioavailability [2] was 36.1%, the half-life [3] was 2.1 h and the Vd [4] was 3.6 L/kg. For the same compound, the clearance [5] was 30.8 mL/min/kg and the IC50 [1] was 2.5 nM.
With O=c1c2sc(-c3ccc(Cl)cc3)cc2ncn1-c1ccc2sc(CN3CCCC3)cc2c1 the IC50 [1] was 0.91 nM.
COC[C@H]1CCCN1Cc1cc2cc(-n3cnc4cc(-c5ccc(Cl)cc5)sc4c3=O)ccc2o1 showed an IC50 [1] of 9.5 nM.
For O=c1c2sc(-c3ccc(Cl)cc3)cc2ncn1-c1ccc2sc(CN3CCN(c4ccccc4)CC3)cc2c1, the IC50 [1] was 29 nM.
For O=c1c2sc(-c3ccc(Cl)cc3)cc2ncn1-c1ccc2c(c1)CCC(CN1CCCC1)=C2, the bioavailability [2] was 57%, the half-life [3] was 11 h and the Vd [4] was 15.7 L/kg. It also gave a clearance [5] of 21.2 mL/min/kg and an IC50 [1] of 0.87 nM.
O=c1c2sc(-c3ccc(Cl)cc3)cc2ncn1-c1ccc2sc(CN3CCOCC3)cc2c1 gave an IC50 [1] of 38 nM.
CN(C)CC1=Cc2ccc(-n3cnc4cc(-c5ccc(Cl)cc5)sc4c3=O)cc2CC1 gave a bioavailability [2] of 67%, a half-life [3] of 3 h and a Vd [4] of 16 L/kg. It also gave a clearance [5] of 80 mL/min/kg and an IC50 [1] of 2.7 nM.
Compound O=C(O)c1ccc2cc(-n3cnc4cc(-c5ccc(Cl)cc5)sc4c3=O)ccc2c1 has an IC50 [1] greater than 10000 nM.
CN1CCN(Cc2cc3cc(-n4cnc5cc(-c6ccc(Cl)cc6)sc5c4=O)ccc3s2)CC1 gave a bioavailability [2] of 66%, a half-life [3] of 9.1 h and a Vd [4] of 20.4 L/kg. The clearance [5] was 39 mL/min/kg, the Activity (Mus musculus [7]) was 1.1% and the Activity (Mus musculus [8]) was 3.2%. It also gave an Activity (Mus musculus [9]) of 11.8% and an IC50 [1] of 5.7 nM.
O=c1c2sc(-c3ccc(Cl)cc3)cc2ncn1-c1ccc2sc(CN3CCCCC3)cc2c1 gave a pKa [6] of 8.29 and an IC50 [1] of 2 nM.
Cc1c(C(=O)NN2CCCCC2)nn(-c2ccc(Cl)cc2Cl)c1-c1ccc(Cl)cc1 [RIMONABANT] gave an Activity (Mus musculus [9]) of 8.4%.
